In ChEMBL document CHEMBL4014306, “Pyrazolopyrimidines as Potent Stimulators for Transient Receptor Potential Canonical 3/6/7 Channels” (J Med Chem, 2017):
Active and inactive are the calls of the source. No cut-off for these calls is given here.

Key:
Format in all cases: cell-based
[1] = biological target: T1, Short transient receptor potential channel 6 (Mus musculus, UniProt Q61143); assay: (§1) Agonist activity at mouse TRPC6 expressed in HEK293 cells co-expressing Gq11-PLCbeta fused M5 receptor assessed as induction of membrane potential depolarization measured for 2.5 mins by FLIPR assay
T1 sequence (Q61143 whole entry): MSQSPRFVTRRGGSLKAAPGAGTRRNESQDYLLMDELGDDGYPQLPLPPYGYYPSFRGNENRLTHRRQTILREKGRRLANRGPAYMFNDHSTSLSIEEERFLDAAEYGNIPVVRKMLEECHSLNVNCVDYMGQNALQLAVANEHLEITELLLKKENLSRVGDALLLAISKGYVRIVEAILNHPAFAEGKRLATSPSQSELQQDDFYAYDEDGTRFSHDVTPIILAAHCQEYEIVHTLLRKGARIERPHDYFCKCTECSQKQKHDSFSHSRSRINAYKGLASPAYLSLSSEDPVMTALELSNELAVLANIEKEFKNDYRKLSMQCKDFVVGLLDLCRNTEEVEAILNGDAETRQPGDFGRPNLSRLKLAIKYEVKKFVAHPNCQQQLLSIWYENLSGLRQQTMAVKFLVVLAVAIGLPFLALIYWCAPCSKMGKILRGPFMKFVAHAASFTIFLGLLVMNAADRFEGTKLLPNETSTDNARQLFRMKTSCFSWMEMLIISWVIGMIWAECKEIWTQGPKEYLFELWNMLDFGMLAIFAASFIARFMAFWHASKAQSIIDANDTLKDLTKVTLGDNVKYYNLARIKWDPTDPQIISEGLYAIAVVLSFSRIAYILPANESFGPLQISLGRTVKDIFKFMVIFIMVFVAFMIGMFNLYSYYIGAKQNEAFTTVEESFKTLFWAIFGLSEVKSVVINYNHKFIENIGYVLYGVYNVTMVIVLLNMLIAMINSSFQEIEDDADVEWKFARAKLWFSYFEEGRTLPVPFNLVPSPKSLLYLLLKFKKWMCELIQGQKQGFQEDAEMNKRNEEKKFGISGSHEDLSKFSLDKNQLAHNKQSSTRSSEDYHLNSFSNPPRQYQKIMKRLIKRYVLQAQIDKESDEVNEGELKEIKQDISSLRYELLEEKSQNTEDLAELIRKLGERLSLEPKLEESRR
Procedure, shortened: (§2)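 Mouse TRPC6/M5 stable HEK293 cells loaded with FLIPR membrane potential dye in extracellular solution containing 2 mM CaCl2, pH 7.4. Varying compound concentrations are applied, with 1 μM carbachol as reference, and read on a microplate reader at 32 °C. The increase in fluorescence (ΔF/F0) indicates depolarization. The concentration–response curve gives EC50, n = 6.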

[2] = biological target: T2, Short transient receptor potential channel 6 (Mus musculus) (UniProt Q61143); assay: as §1; procedure, shortened: as §2
T2 sequence (whole entry): T1 sequence (Q61143 whole entry)

[3] = biological target: T3, Short transient receptor potential channel 3 (Rattus norvegicus) (UniProt Q9JMI9); assay: Agonist activity at TRPC3 in rat primary glomerular mesangial cells assessed as increase in intracellular calcium level at 1 uM by Fluo4-AM dye-based fluorescence assay
T3 sequence (whole entry): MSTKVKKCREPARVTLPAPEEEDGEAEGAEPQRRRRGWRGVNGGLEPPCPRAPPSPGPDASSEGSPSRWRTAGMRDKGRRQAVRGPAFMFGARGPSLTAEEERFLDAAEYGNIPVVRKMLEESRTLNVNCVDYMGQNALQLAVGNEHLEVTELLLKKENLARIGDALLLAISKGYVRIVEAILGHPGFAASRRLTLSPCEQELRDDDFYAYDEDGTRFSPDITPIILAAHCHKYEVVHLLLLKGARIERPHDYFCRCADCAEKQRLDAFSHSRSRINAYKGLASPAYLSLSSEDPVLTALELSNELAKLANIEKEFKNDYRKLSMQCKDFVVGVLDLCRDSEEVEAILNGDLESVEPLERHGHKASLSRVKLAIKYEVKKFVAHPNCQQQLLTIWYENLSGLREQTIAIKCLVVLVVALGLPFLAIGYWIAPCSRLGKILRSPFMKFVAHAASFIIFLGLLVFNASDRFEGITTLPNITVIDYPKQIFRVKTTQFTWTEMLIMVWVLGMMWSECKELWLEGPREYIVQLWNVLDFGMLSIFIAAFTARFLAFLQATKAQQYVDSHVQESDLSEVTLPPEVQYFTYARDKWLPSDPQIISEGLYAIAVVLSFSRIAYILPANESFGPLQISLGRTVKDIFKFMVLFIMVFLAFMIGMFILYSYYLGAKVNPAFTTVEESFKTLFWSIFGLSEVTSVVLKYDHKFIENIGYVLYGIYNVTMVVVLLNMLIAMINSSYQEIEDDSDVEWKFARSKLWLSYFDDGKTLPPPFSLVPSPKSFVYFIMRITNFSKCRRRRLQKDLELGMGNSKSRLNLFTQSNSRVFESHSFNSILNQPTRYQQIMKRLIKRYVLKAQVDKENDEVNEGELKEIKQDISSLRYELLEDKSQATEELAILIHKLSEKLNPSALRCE
Procedure, shortened: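 Rat glomerular mesangial cells, isolated by graded sieving from male Sprague–Dawley rats, collagenase-digested, cultured in RPMI 1640 with 17% FBS. Grown overnight on coverslips, then loaded with 10 μM Fluo4-AM and 0.02% pluronic F-127 for 1 h at 37 °C in 1 mM Ca2+ saline, pH 7.4. Compound at 1 μM. Confocal imaging, ex 488/em 515 nm, read as F/F0. For the 2-APB condition, 30 μM 2-APB for 2 min beforehand and kept during compound application.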

| Activity [3] | Structure (SMILES) | EC50 [1] [nM] | Activity [2] |
| --- | --- | --- | --- |
|  | CCOC(=O)N1CCC(c2cc(O)n3nc(C)c(-c4ccc(F)cc4)c3n2)CC1 | 1400 | Dose-dependent effect |
| Active | Cc1nn2c(O)cc(C3CCN(C(=O)OCc4ccccc4)CC3)nc2c1-c1ccc(F)cc1 |  |  |
